{
  "source": "ChEMBL document CHEMBL3271956",
  "about": "“Oxindole-3-spiropyrrolidines and -piperidines. Synthesis and local anesthetic activity” (J Med Chem, 1976)",
  "key": {"Rattus norvegicus [1]": {"test_system": "Rattus norvegicus", "experiment": "Local anesthetic activity in rat assessed as onset time at 1% administered as base by sciatic nerve block method", "assay_type": "functional", "in_short": "(§1)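 Rat sciatic nerve block. Solutions are dosed with concentration expressed as base, and the pH of each solution is recorded. Groups are typically 10 rats. Onset is given in min. Frequency is the number of rats blocked out of those tested. Duration is in min, as mean ± SD.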"}, "Rattus norvegicus [2]": {"test_system": "Rattus norvegicus", "experiment": "Local anesthetic activity in rat assessed as onset time at 2% administered as base by sciatic nerve block method", "assay_type": "functional", "in_short": "as §1"}, "Rattus norvegicus [3]": {"test_system": "Rattus norvegicus", "experiment": "Local anesthetic activity in rat assessed as duration of action at 1% administered as base by sciatic nerve block method", "assay_type": "functional", "in_short": "as §1"}, "Rattus norvegicus [4]": {"test_system": "Rattus norvegicus", "experiment": "Local anesthetic activity in rat assessed as duration of action at 2% administered as base by sciatic nerve block method", "assay_type": "functional", "in_short": "as §1"}, "Rattus norvegicus [5]": {"test_system": "Rattus norvegicus", "experiment": "Local anesthetic activity in rat assessed as frequency at 1% administered as base by sciatic nerve block method", "assay_type": "functional, organism-based", "in_short": "as §1"}, "Rattus norvegicus [6]": {"test_system": "Rattus norvegicus", "experiment": "Local anesthetic activity in rat assessed as frequency at 2% administered as base by sciatic nerve block method", "assay_type": "functional, organism-based", "in_short": "as §1"}, "[7]": {"experiment": "Toxicity in iv dosed mouse", "assay_type": "organism-based", "settings": "in vivo"}, "Rattus norvegicus [8]": {"test_system": "Rattus norvegicus", "experiment": "Toxicity in rat at 2% administered as base after 25 mins", "assay_type": "organism-based", "settings": "in vivo"}, "Rattus norvegicus [9]": {"test_system": "Rattus norvegicus", "experiment": "Toxicity in rat at 2% administered as base after 40 mins", "assay_type": "organism-based", "settings": "in vivo"}, "Rattus norvegicus [10]": {"test_system": "Rattus norvegicus", "experiment": "Toxicity in rat at 2% administered as base after 30 mins", "assay_type": "organism-based", "settings": "in vivo, 0.5 h"}},
  "note": "Calls of active or inactive are those of the source. The calls are words filed in the database; no cut-off is given here.",
  "data": [
    {"smiles": "CCCN1CCC2(C1)C(=O)Nc1ccccc12.Cl", "note": "(configuration not stated)", "values": [
      {"measurement": "Time", "setting": "Rattus norvegicus [1]", "result": 3, "unit": "min"},
      {"measurement": "Time", "setting": "Rattus norvegicus [2]", "result": 2, "unit": "min"},
      {"measurement": "Time", "setting": "Rattus norvegicus [3]", "result": 66, "unit": "min"},
      {"measurement": "Time", "setting": "Rattus norvegicus [4]", "result": 78, "unit": "min"}
    ]},
    {"smiles": "CCN1CCC2(CC1)C(=O)Nc1ccccc12", "values": [
      {"measurement": "Time", "setting": "Rattus norvegicus [1]", "result": 6, "unit": "min"},
      {"measurement": "Time", "setting": "Rattus norvegicus [2]", "result": 5, "unit": "min"},
      {"measurement": "Activity", "setting": "Rattus norvegicus [5]", "result": "Active"},
      {"measurement": "Activity", "setting": "Rattus norvegicus [6]", "result": "Active"},
      {"measurement": "Time", "setting": "Rattus norvegicus [3]", "result": 86, "unit": "min"},
      {"measurement": "Time", "setting": "Rattus norvegicus [4]", "result": 120, "unit": "min"},
      {"measurement": "LD50", "setting": "[7]", "result": 53, "unit": "mg/kg"}
    ]},
    {"smiles": "CCCN1CCCC2(C1)C(=O)Nc1ccccc12", "note": "(configuration not stated) [listing 1 of 2 here]", "values": [
      {"measurement": "LD50", "setting": "[7]", "result": 41, "unit": "mg/kg"}
    ]},
    {"smiles": "CCN1CCC2(CC1)C(=O)Nc1c(C)cccc12", "values": [
      {"measurement": "Time", "setting": "Rattus norvegicus [1]", "result": 3, "unit": "min"},
      {"measurement": "Time", "setting": "Rattus norvegicus [2]", "result": 3, "unit": "min"},
      {"measurement": "Activity", "setting": "Rattus norvegicus [5]", "result": "Active"},
      {"measurement": "Activity", "setting": "Rattus norvegicus [6]", "result": "Active"},
      {"measurement": "Time", "setting": "Rattus norvegicus [3]", "result": 108, "unit": "min"},
      {"measurement": "Activity", "setting": "Rattus norvegicus [8]", "result": "Toxic"},
      {"measurement": "Activity", "setting": "Rattus norvegicus [9]", "result": "Toxic"},
      {"measurement": "LD50", "setting": "[7]", "result": 21, "unit": "mg/kg"}
    ]},
    {"smiles": "CCN1CCCC12C(=O)Nc1ccccc12", "note": "(configuration not stated)", "values": [
      {"measurement": "Time", "setting": "Rattus norvegicus [1]", "result": 6, "unit": "min"},
      {"measurement": "Time", "setting": "Rattus norvegicus [2]", "result": 5, "unit": "min"},
      {"measurement": "Activity", "setting": "Rattus norvegicus [5]", "result": "Active"},
      {"measurement": "Activity", "setting": "Rattus norvegicus [6]", "result": "Active"},
      {"measurement": "Time", "setting": "Rattus norvegicus [3]", "result": 83, "unit": "min"},
      {"measurement": "Time", "setting": "Rattus norvegicus [4]", "result": 107, "unit": "min"},
      {"measurement": "LD50", "setting": "[7]", "result": 119, "unit": "mg/kg"}
    ]},
    {"smiles": "CCCN1CCC2(C1)C(=O)Nc1ccccc12", "note": "(configuration not stated) [listing 1 of 2 here]", "values": [
      {"measurement": "Activity", "setting": "Rattus norvegicus [5]", "result": "Active"},
      {"measurement": "Activity", "setting": "Rattus norvegicus [6]", "result": "Active"}
    ]},
    {"smiles": "CN1CCCCC12C(=O)Nc1ccccc12", "note": "(configuration not stated)", "values": [
      {"measurement": "Time", "setting": "Rattus norvegicus [1]", "result": 5, "unit": "min"},
      {"measurement": "Time", "setting": "Rattus norvegicus [2]", "result": 3, "unit": "min"},
      {"measurement": "Activity", "setting": "Rattus norvegicus [5]", "result": "Active"},
      {"measurement": "Activity", "setting": "Rattus norvegicus [6]", "result": "Active"},
      {"measurement": "Time", "setting": "Rattus norvegicus [3]", "result": 81, "unit": "min"},
      {"measurement": "Time", "setting": "Rattus norvegicus [4]", "result": 97, "unit": "min"},
      {"measurement": "LD50", "setting": "[7]", "result": 97, "unit": "mg/kg"}
    ]},
    {"smiles": "CCN1CCC2(C1)C(=O)Nc1c(C)cccc12", "note": "(configuration not stated) [listing 1 of 2 here]", "values": [
      {"measurement": "LD50", "setting": "[7]", "result": 23, "unit": "mg/kg"}
    ]},
    {"smiles": "CCN1CCC2(C1)C(=O)Nc1ccccc12", "note": "(configuration not stated)", "values": [
      {"measurement": "Time", "setting": "Rattus norvegicus [1]", "result": 4, "unit": "min"},
      {"measurement": "Time", "setting": "Rattus norvegicus [2]", "result": 3, "unit": "min"},
      {"measurement": "Activity", "setting": "Rattus norvegicus [5]", "result": "Active"},
      {"measurement": "Activity", "setting": "Rattus norvegicus [6]", "result": "Active"},
      {"measurement": "Time", "setting": "Rattus norvegicus [3]", "result": 67, "unit": "min"},
      {"measurement": "Time", "setting": "Rattus norvegicus [4]", "result": 85, "unit": "min"},
      {"measurement": "LD50", "setting": "[7]", "result": 38, "unit": "mg/kg"}
    ]},
    {"smiles": "CCN1CCC2(C1)C(=O)Nc1c(C)cccc12", "note": "(configuration not stated) [listing 2 of 2 here]", "values": [
      {"measurement": "Activity", "setting": "Rattus norvegicus [5]", "result": "Active"},
      {"measurement": "Activity", "setting": "Rattus norvegicus [6]", "result": "Active"}
    ]},
    {"smiles": "CCCN1CCC2(C1)C(=O)Nc1ccccc12", "note": "(configuration not stated) [listing 2 of 2 here]", "values": [
      {"measurement": "LD50", "setting": "[7]", "result": 25, "unit": "mg/kg"}
    ]},
    {"smiles": "CCCN1CCCC2(C1)C(=O)Nc1ccccc12.O=S(=O)(O)O", "note": "(configuration not stated)", "values": [
      {"measurement": "Time", "setting": "Rattus norvegicus [1]", "result": 6, "unit": "min"},
      {"measurement": "Time", "setting": "Rattus norvegicus [2]", "result": 4, "unit": "min"},
      {"measurement": "Time", "setting": "Rattus norvegicus [3]", "result": 75, "unit": "min"},
      {"measurement": "Time", "setting": "Rattus norvegicus [4]", "result": 95, "unit": "min"}
    ]},
    {"smiles": "CCN(CC)CC(=O)Nc1c(C)cccc1C", "note": "[LIDOCAINE]", "values": [
      {"measurement": "Time", "setting": "Rattus norvegicus [2]", "result": 1, "unit": "min"},
      {"measurement": "Activity", "setting": "Rattus norvegicus [5]", "result": "Active"},
      {"measurement": "Activity", "setting": "Rattus norvegicus [6]", "result": "Active"},
      {"measurement": "Time", "setting": "Rattus norvegicus [4]", "result": 141, "unit": "min"}
    ]},
    {"smiles": "CCCN1CCCC2(C1)C(=O)Nc1ccccc12", "note": "(configuration not stated) [listing 2 of 2 here]", "values": [
      {"measurement": "Activity", "setting": "Rattus norvegicus [5]", "result": "Active"},
      {"measurement": "Activity", "setting": "Rattus norvegicus [6]", "result": "Active"}
    ]},
    {"smiles": "CCN1CCC2(C1)C(=O)Nc1c(C)cccc12.Cl", "note": "(configuration not stated)", "values": [
      {"measurement": "Time", "setting": "Rattus norvegicus [1]", "result": 3, "unit": "min"},
      {"measurement": "Time", "setting": "Rattus norvegicus [2]", "result": 2, "unit": "min"},
      {"measurement": "Time", "setting": "Rattus norvegicus [3]", "result": 93, "unit": "min"},
      {"measurement": "Activity", "setting": "Rattus norvegicus [10]", "result": "Toxic"}
    ]},
    {"smiles": "CN1CCC2(C1)C(=O)Nc1ccccc12", "note": "(configuration not stated)", "values": [
      {"measurement": "Time", "setting": "Rattus norvegicus [1]", "result": 11, "unit": "min"},
      {"measurement": "Time", "setting": "Rattus norvegicus [2]", "result": 6, "unit": "min"},
      {"measurement": "Activity", "setting": "Rattus norvegicus [5]", "result": "Active"},
      {"measurement": "Activity", "setting": "Rattus norvegicus [6]", "result": "Active"},
      {"measurement": "Time", "setting": "Rattus norvegicus [3]", "result": 56, "unit": "min"},
      {"measurement": "Time", "setting": "Rattus norvegicus [4]", "result": 83, "unit": "min"}
    ]}
  ]
}
